Source: ChEMBL document CHEMBL2150916, “Dual inhibition of γ-oryzanol on cellular melanogenesis: inhibition of tyrosinase activity and reduction of melanogenic gene expression by a protein kinase A-dependent mechanism” (J Nat Prod, 2012)
One block for each compound: values may come before it. Calls of active or inactive are those of the source. The rule behind the calls is not given here.

Legend:
[1] = Cytotoxicity against mouse B16-F1 cells; format: cell-based
In short: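 MTT assay on B16F1 murine melanoma cells tested over 300−0.03 μM. Cells grown in DMEM with 10% FBS and 1% penicillin/streptomycin at 37 °C, 5% CO2.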

[2] = molecular target: T1, Tyrosinase (Agaricus bisporus) (UniProt O42713); assay: Inhibition of mushroom tyrosinase after 20 mins
T1 sequence (whole entry): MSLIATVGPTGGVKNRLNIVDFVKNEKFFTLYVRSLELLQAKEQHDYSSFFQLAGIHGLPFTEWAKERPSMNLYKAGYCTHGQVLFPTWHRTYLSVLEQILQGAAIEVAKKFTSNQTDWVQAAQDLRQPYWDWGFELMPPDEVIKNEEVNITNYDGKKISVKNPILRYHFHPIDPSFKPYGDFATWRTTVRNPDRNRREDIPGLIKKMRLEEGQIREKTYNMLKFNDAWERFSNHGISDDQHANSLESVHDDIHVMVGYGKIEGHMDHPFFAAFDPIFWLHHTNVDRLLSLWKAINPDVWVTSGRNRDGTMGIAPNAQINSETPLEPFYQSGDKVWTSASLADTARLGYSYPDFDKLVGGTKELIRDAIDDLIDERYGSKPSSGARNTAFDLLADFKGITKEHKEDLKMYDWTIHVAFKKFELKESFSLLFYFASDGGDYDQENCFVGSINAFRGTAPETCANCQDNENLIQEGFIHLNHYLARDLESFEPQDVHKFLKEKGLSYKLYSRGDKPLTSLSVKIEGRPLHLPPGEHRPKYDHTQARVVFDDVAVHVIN
In short: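 Mushroom tyrosinase in 0.1 M phosphate buffer with 0.03% (w/v) tyrosine as substrate, incubated 37 °C for 20 min. OD read at 492 nm; inhibition % = (1 − sample/control OD492) × 100. Arbutin positive control.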

B16/F1 [3] = assay: Inhibition of PKA in mouse B16-F1 cells assessed as decrease of MITF promoter- dependent sex-determining region Y-box 10 mRNA expression at 3 uM after 72 hrs by […]; format: cell-based
In short: (§1)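 Two-color oligonucleotide microarray on Mouse OneArray chips, comparing untreated and treated (3 μM) B16F1 cells labelled with Cy3/Cy5-dUTP. RNA extracted with RNAiso Plus and further purified. Arrays scanned and probe-level expression values computed.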

B16/F1 [4] = assay: Inhibition of PKA in mouse B16-F1 cells assessed as effect on ERK2 mRNA expression at 3 uM after 72 hrs by RT-PCR analysis; format: cell-based
B16/F1 [5] = assay: Inhibition of PKA in mouse B16-F1 cells assessed as decrease of TRP-1 mRNA expression at 3 uM after 72 hrs by RT-PCR analysis; format: cell-based
In short: (§2)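 B16F1 cells treated 72 h at 3 μM. Total RNA extracted with Trizol; cDNA made from 2 μg RNA with M-MLV reverse transcriptase and oligo(dT). qPCR run 95 °C 3 min, then 50 cycles of 95 °C 10 s, 56 °C 15 s, 72 °C 20 s, with melting-curve check. Expression calculated relative to cyclophilin. Means ± SE of three independent experiments.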

B16/F1 [6] = assay: Inhibition of PKA in mouse B16-F1 cells assessed as decrease of dopachrome tautomerase mRNA expression at 3 uM after 72 hrs by RT-PCR analysis; format: cell-based; in short: as §2
[7] = molecular target: T2, Tyrosinase (Mus musculus) (UniProt P11344); assay: Inhibition of tyrosinase in mouse B16-F1 cells using L-DOPA as substrate at 30 uM after 72 hrs; format: cell-based
T2 sequence (whole entry): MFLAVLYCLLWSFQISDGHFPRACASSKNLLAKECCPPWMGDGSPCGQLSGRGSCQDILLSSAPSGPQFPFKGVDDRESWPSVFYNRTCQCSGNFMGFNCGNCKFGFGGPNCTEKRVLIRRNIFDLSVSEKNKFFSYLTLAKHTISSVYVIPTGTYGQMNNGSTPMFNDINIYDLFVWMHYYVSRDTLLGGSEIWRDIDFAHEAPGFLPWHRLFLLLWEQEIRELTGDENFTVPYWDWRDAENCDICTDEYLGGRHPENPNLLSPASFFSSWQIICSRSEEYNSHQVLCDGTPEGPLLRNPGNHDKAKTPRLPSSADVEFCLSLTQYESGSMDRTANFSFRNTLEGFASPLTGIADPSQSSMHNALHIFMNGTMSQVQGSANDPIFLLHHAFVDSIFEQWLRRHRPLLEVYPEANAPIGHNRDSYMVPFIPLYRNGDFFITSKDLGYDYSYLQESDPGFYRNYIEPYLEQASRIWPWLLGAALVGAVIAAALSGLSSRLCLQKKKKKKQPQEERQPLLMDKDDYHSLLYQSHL
In short: (§3)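 B16F1 cells treated 72 h with 3 or 30 μM. Cells lysed in 1% Triton X-100/PBS pH 6.8 and spun at 12000g, 4 °C. Supernatant mixed with 0.1% (w/v) L-DOPA; A475 followed over the first 2 h and normalized to total protein. Means ± SE of three independent experiments.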

B16-F1 [8] = assay: Inhibition of melanin synthesis in mouse B16-F1 cells at 30 uM after 72 hrs by spectrophotometric analysis relative to control; format: functional; conditions: B16-F1, 72 h
In short: (§4)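 B16F1 cells treated 72 h (3 or 30 μM). After lysis and centrifugation at 12000g, pellets dissolved in 1 N NaOH at 60 °C for 1 h. Absorbance read at 400 nm against a synthetic melanin standard, normalized to Bradford protein. Arbutin positive control. Means ± SE of three independent experiments.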

B16/F1 [9] = assay: Inhibition of PKA in mouse B16-F1 cells assessed as effect on ERK2 phosphorylation at 3 uM after 72 hrs by immunoblotting; format: cell-based
B16/F1 [10] = assay: Inhibition of PKA in mouse B16-F1 cells assessed as decrease of dopachrome tautomerase protein expression at 3 uM after 72 hrs by immunoblotting relative to control; format: cell-based
In short: (§5)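 B16F1 cells treated 72 h at 3 μM. 40 μg total protein (Bradford) run on 10% SDS-PAGE and transferred to nitrocellulose. Blocked in TBS with 5% nonfat milk and 0.1% Tween 20. Probed with primary antibodies plus HRP secondaries and read by chemiluminescence. Band densities normalized to α-tubulin. Means ± SE of three independent experiments.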

[11] = molecular target: T2, Tyrosinase (Mus musculus); assay: Inhibition of tyrosinase in mouse B16-F1 cells using L-DOPA as substrate at 3 uM after 72 hrs; format: cell-based; in short: as §3
B16/F1 [12] = assay: Inhibition of PKA in mouse B16-F1 cells assessed as decrease of MITF mRNA expression at 3 uM after 72 hrs by RT-PCR analysis; format: cell-based; in short: as §2
B16/F1 [13] = assay: Inhibition of PKA in mouse B16-F1 cells assessed as decrease of CREB mRNA expression at 3 uM after 72 hrs by […]; format: cell-based; in short: as §1
B16/F1 [14] = assay: Inhibition of PKA in mouse B16-F1 cells assessed as decrease of MITF promoter- dependent lymphoid enhancer factor mRNA expression at 3 uM after 72 hrs by […]; format: cell-based; in short: as §1
B16/F1 [15] = assay: Inhibition of PKA in mouse B16-F1 cells assessed as decrease of intracellular cAMP level at 3 uM after 72 hrs by colorimetric competitive immunoassay; format: cell-based
In short: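 Cellular cAMP in B16F1 cells after 72 h at 3 μM, measured by colorimetric competitive immunoassay kit. Means ± SE of three independent experiments.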

B16-F1 [16] = assay: Inhibition of melanin synthesis in mouse B16-F1 cells at 30 uM after 30 mins by Fontana-Masson staining; format: functional, cell-based; conditions: in the assay text read “after 72 hrs” for “after 30 mins”
In short: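 B16F1 cells on slides treated with 30 μM, fixed in 4% paraformaldehyde for 30 min at room temperature. Melanin stained by Fontana−Masson (ammoniacal silver, gold chloride, sodium thiosulfate).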

B16/F1 [17] = assay: Inhibition of PKA in mouse B16-F1 cells assessed as decrease of MITF protein expression at 3 uM after 72 hrs by immunoblotting relative to control; format: cell-based; in short: as §5
[18] = Cytotoxicity against mouse B16-F1 cells at 5 mM; format: cell-based; conditions: b16-f1, 5000 µM
B16/F1 [19] = assay: Inhibition of PKA in mouse B16-F1 cells assessed as decrease of phosphorylated CREB expression at 3 uM after 72 hrs by immunoblotting; format: cell-based; in short: as §5
B16-F1 [20] = assay: Inhibition of melanin synthesis in mouse B16-F1 cells at 3 uM after 72 hrs by spectrophotometric analysis relative to control; format: functional; conditions: B16-F1, 72 h; in short: as §4
B16/F1 [21] = assay: Inhibition of PKA in mouse B16-F1 cells assessed as decrease of MITF promoter- dependent paired-box 3 mRNA expression at 3 uM after 72 hrs […]; format: cell-based; in short: as §1
B16/F1 [22] = assay: Inhibition of PKA in mouse B16-F1 cells assessed as decrease of TRP-1 mRNA expression at 3 uM after 72 hrs by RT-PCR analysis relative to control; format: cell-based; in short: as §2
B16/F1 [23] = assay: Inhibition of PKA in mouse B16-F1 cells assessed as decrease of MC1R mRNA expression at 3 uM after 72 hrs by RT-PCR analysis; format: cell-based
B16/F1 [24] = assay: Inhibition of PKA in mouse B16-F1 cells assessed as decrease of TRP-1 protein expression at 3 uM after 72 hrs by immunoblotting relative to control; format: cell-based; in short: as §5
B16-F1 [25] = assay: Inhibition of melanin synthesis in mouse B16-F1 cells after 72 hrs by spectrophotometric analysis; format: functional, cell-based; in short: as §4
B16/F1 [26] = assay: Inhibition of PKA in mouse B16-F1 cells assessed as decrease of dopachrome tautomerase mRNA expression at 3 uM after 72 hrs by RT-PCR analysis relative to control; format: cell-based; in short: as §2
B16/F1 [27] = assay: Inhibition of PKA in mouse B16-F1 cells assessed as decrease of MITF mRNA expression at 3 uM after 72 hrs by RT-PCR analysis relative to control; format: cell-based; in short: as §2

inhibition [2]: Active
SMILES: OC[C@H]1O[C@@H](Oc2ccc(O)cc2)[C@H](O)[C@@H](O)[C@@H]1O [ARBUTIN]
Activity [1]: Toxic

SMILES: COc1cc(/C=C/C(=O)O[C@H]2CC[C@]34C[C@]35CC[C@]3(C)[C@@H]([C@H](C)CCC=C(C)C)CC[C@@]3(C)[C@@H]5CC[C@H]4C2(C)C)ccc1O [GAMMA ORYZANOL]
inhibition (B16/F1 [3]): 90% | inhibition (B16/F1 [4]): inactive | inhibition (B16/F1 [5]): 94% | inhibition (B16/F1 [6]): 56% | inhibition [7]: 26% | inhibition at 30 µM (B16-F1 [8]): 28% | inhibition (B16/F1 [9]): inactive | inhibition (B16/F1 [10]): 92% | inhibition [11]: 29% | inhibition [2]: Dose-dependent effect | inhibition (B16/F1 [12]): 90% | inhibition (B16/F1 [13]): 28% | inhibition (B16/F1 [14]): 40% | inhibition (B16/F1 [15]): 13% | inhibition (B16-F1 [16]): Active | inhibition (B16/F1 [17]): 64% | Activity [18]: Non-toxic | inhibition (B16/F1 [19]): 57% | inhibition at 3 µM (B16-F1 [20]): 13% | inhibition (B16/F1 [21]): 29% | inhibition (B16/F1 [22]): 69% | inhibition (B16/F1 [23]): 56% | inhibition (B16/F1 [24]): 82% | inhibition (B16-F1 [25]): Dose-dependent effect | inhibition (B16/F1 [26]): 51% | inhibition (B16/F1 [27]): 59%
